Reference: ChEMBL document CHEMBL4368930, “Synthesis and anti-HSV activity of tricyclic penciclovir and hydroxybutylguanine derivatives” (Bioorg Med Chem, 2019)

Key:
Human alphaherpesvirus 2 = assay: Antiviral activity against herpes simplex virus 2 G infected in HEL cells assessed as reduction in virus-induced cytopathogenicity by microscopic analysis; format: functional, organism-based; conditions: Human alphaherpesvirus 2, G
Outline: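 Confluent cell monolayers were inoculated with 100 CCID50 of virus or 20 PFU. After a 1–2 h adsorption, residual virus was removed and cultures were incubated with the test compounds at 200, 40, 8, 1.6 and 0.32 μM. Cytopathicity was scored once it was complete in untreated infected controls.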

Human alphaherpesvirus 1 [1] = assay: Antiviral activity against herpes simplex virus 1 KOS infected in HEL cells assessed as reduction in virus-induced cytopathogenicity by microscopic analysis; format: functional, organism-based; conditions: Human alphaherpesvirus 1, strain KOS
[2] = Cytostatic activity against human DND41 cells; format: ADME, cell-based
Z-138 = assay: Cytostatic activity against human Z138 cells; format: ADME, cell-based
[3] = Cytostatic activity against human HAP1 cells; format: ADME, cell-based
CAPAN-1 = assay: Cytostatic activity against human Capan1 cells; format: ADME, cell-based
TERT-RPE1 = assay: Cytostatic activity against human hTERT-RPE1 cells; format: ADME, cell-based; conditions: RPE-1
Outline: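 Cell proliferation was measured against the number of cells in untreated controls.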

HL-60 = assay: Cytostatic activity against human HL60 cells; format: ADME, cell-based
K562 = assay: Cytostatic activity against human K562 cells; format: ADME, cell-based
NCI-H460 = assay: Cytostatic activity against human NCI-H460 cells; format: ADME, cell-based
Human alphaherpesvirus 1 [4] = assay: Antiviral activity against thymidine kinase deficient and aciclovir resistant herpes simplex virus 1 KOS infected in HEL cells assessed as reduction in virus-induced cytopathogenicity by microscopic analysis; format: functional, organism-based; conditions: Human alphaherpesvirus 1, strain KOS
[5] = Cytotoxicity against HEL cells assessed as effect on cell morphology at 0.32 to 200 uM by microscopic analysis; format: cell-based; conditions: human
Human betaherpesvirus 5 [6] = assay: Antiviral activity against Human cytomegalovirus AD169 assessed as reduction in virus-induced cytopathogenicity by microscopic analysis; format: functional, organism-based; conditions: Human betaherpesvirus 5, strain AD169
Human betaherpesvirus 5 [7] = assay: Antiviral activity against Human cytomegalovirus Davis assessed as reduction in virus-induced cytopathogenicity by microscopic analysis; format: functional, organism-based; conditions: Human betaherpesvirus 5, Davis
Human alphaherpesvirus 3 [8] = assay: Antiviral activity against thymidine kinase deficient Varicella-zoster virus 07-1 infected in HEL cells assessed as reduction in virus plaque formation; format: functional, organism-based; conditions: Human alphaherpesvirus 3, 07-1, HEL
Human alphaherpesvirus 3 [9] = assay: Antiviral activity against Varicella-zoster virus Oka harboring thymidine kinase infected in HEL cells assessed as reduction in virus plaque formation; format: functional, organism-based; conditions: Human alphaherpesvirus 3, Oka

Compound | EC50 (Human alphaherpesvirus 2) [µM] | EC50 (Human alphaherpesvirus 1 [1]) [µM] | IC50 [2] [µM] | IC50 (Z-138) [µM] | IC50 [3] [µM] | IC50 (CAPAN-1) [µM] | IC50 (TERT-RPE1) [µM] | IC50 (HL-60) [µM] | IC50 (K562) [µM] | IC50 (NCI-H460) [µM] | EC50 (Human alphaherpesvirus 1 [4]) [µM] | MCC at up to 200 µM [5] [µM] | EC50 (Human betaherpesvirus 5 [6]) [µM] | EC50 (Human betaherpesvirus 5 [7]) [µM] | EC50 (Human alphaherpesvirus 3 [8]) [µM] | EC50 (Human alphaherpesvirus 3 [9]) [µM]
O=c1c2ncn(CCCCO)c2nc2[nH]c(-c3ccc(Cl)cc3)cn12 | > 100 | > 100 | > 100 | > 100 | > 100 | 64.4 | > 100 | > 100 | > 100 | > 100 | > 100 | > 100 |  |  |  | 
O=c1c2ncn(CCCCO)c2nc2[nH]c(-c3ccccc3)cn12 | > 100 | > 100 | > 100 | > 100 | > 100 | 69.1 | > 100 | > 100 | > 100 | > 100 | > 100 | > 100 |  |  |  | 
Cc1ccc(-c2cn3c(=O)c4ncn(CCCCO)c4nc3[nH]2)cc1 | > 100 | > 100 | > 100 | > 100 | > 100 | 78.9 | > 100 | > 100 | > 100 | > 100 | > 100 | > 100 |  |  |  | 
O=c1c2ncn(CCCCO)c2nc2[nH]c(-c3cccs3)cn12 | > 100 | > 100 | > 100 | > 100 | > 100 | > 100 | > 100 | > 100 | > 100 | > 100 | > 100 | > 100 |  |  |  | 
O=c1c2ncn(CCC(CO)CO)c2nc2[nH]c(-c3ccc(Cl)cc3)cn12 | > 100 | > 100 | > 100 | > 100 | > 100 | 84.8 | > 100 | > 100 | > 100 | > 100 | > 100 | > 100 | > 100 | > 100 | > 100 | > 100
O=c1c2ncn(CCC(CO)CO)c2nc2[nH]c(-c3ccc(F)cc3)cn12 | 28 | 8.9 | > 100 | > 100 | > 100 | 82.8 | > 100 | > 100 | > 100 | > 100 | 12 | > 100 | > 100 | > 100 | > 100 | > 100
O=c1c2ncn(CCCCO)c2nc2[nH]c(-c3ccc(F)cc3)cn12 | > 100 | > 100 | > 100 | > 100 | > 100 | 56.1 | > 100 | > 100 | > 100 | 55.5 | > 100 | > 100 |  |  |  | 
COc1ccc(-c2cn3c(=O)c4ncn(CCCCO)c4nc3[nH]2)cc1 | > 100 | > 100 | > 100 | > 100 | > 100 | 98.9 | > 100 | > 100 | > 100 | > 100 | > 100 | > 100 |  |  |  | 
O=c1c2ncn(CCC(CO)CO)c2nc2[nH]c(-c3ccccc3)cn12 | > 100 | > 100 | > 100 | > 100 | > 100 | 58.3 | 78.6 | > 100 | > 100 | > 100 | > 100 | > 100 | > 100 | > 100 | > 100 | > 100
O=c1c2ncn(CCC(CO)CO)c2nc2[nH]c(-c3ccc(C(F)(F)F)cc3)cn12 | 31.7 | 20 | 56.5 | 76.1 | 37.8 | 17.2 | 51.5 | 55.3 | > 100 | 12.5 | > 100 | ≥ 100 | 63.1 | 76.5 | 100 | 49.5
O=c1c2ncn(CCCCO)c2nc2[nH]c(-c3ccc4c(c3)OCO4)cn12 | > 100 | > 100 | > 100 | > 100 | > 100 | 92.8 | > 100 | > 100 | > 100 | > 100 | > 100 | > 100 |  |  |  | 
O=c1c2ncn(CCCCO)c2nc2[nH]c(-c3ccc(C(F)(F)F)cc3)cn12 | > 100 | > 100 | > 100 | > 100 | 63.8 | 36.1 | > 100 | > 100 | > 100 | 52.5 | > 100 | > 100 |  |  |  | 
Cc1ccc(-c2cn3c(=O)c4ncn(CCC(CO)CO)c4nc3[nH]2)cc1 | > 100 | > 100 | > 100 | > 100 | > 100 | > 100 | > 100 | > 100 | > 100 | > 100 | > 100 | > 100 | > 100 | > 100 | > 100 | 63.1
Nc1nc2c(ncn2COCCO)c(=O)[nH]1 [ACYCLOVIR] | 0.9 | 0.9 |  |  |  |  |  |  |  |  | 100 | > 250 |  |  |  | 
O=c1[nH]c(=O)n([C@H]2C[C@H](O)[C@@H](CO)O2)cc1/C=C/Br [BRIVUDINE] | > 250 |  |  |  |  |  |  |  |  |  | 14 | > 250 |  |  | 7.9 | 0.037
Nc1ccn(C[C@@H](CO)OCP(=O)(O)O)c(=O)n1 [CIDOFOVIR] |  |  |  |  |  |  |  |  |  |  | 5 | > 250 | 0.72 |  |  | 
CC(=O)O[C@@]12CO[C@@H]1C[C@H](O)[C@@]1(C)C(=O)[C@H](O)C3=C(C)[C@@H](OC(=O)[C@H](O)[C@@H](NC(=O)OC(C)(C)C)c4ccccc4)C[C@@](O)([C@@H](OC(=O)c4ccccc4)[C@H]21)C3(C)C [DOCETAXEL ANHYDROUS] |  |  | 1.63 | 0.003 | 1.19 | 0.95 | 25 | 0.00194 | 0.003 | 0.89 |  |  |  |  |  | 
COc1cc([C@@H]2c3cc4c(cc3[C@@H](O[C@@H]3O[C@@H]5CO[C@@H](C)O[C@H]5[C@H](O)[C@H]3O)[C@H]3COC(=O)[C@H]23)OCO4)cc(OC)c1O [ETOPOSIDE] |  |  | 0.06 | 1.06 | 0.04 | 0.15 | 0.23 | 0.03 | 0.54 | 1.35 |  |  |  |  |  | 
Nc1nc2c(ncn2COC(CO)CO)c(=O)[nH]1 [GANCICLOVIR] | 0.4 |  |  |  |  |  |  |  |  |  |  | > 250 |  |  |  | 
CN[C@@H]1C[C@H]2O[C@@](C)([C@@H]1OC)n1c3ccccc3c3c4c(c5c6ccccc6n2c5c31)C(=O)NC4 [STAUROSPORINE] |  |  |  |  |  |  | 0.25 |  |  |  |  |  |  |  |  | 
